Data: ChEMBL document CHEMBL5357070, “Nicotinamide Phosphoribosyltransferase Positive Allosteric Modulators Attenuate Neuronal Oxidative Stress” (ACS Med Chem Lett, 2024)
Each block holds one molecule with its values, some of them ahead of it. Active and inactive are the calls of the source. No cut-off for these calls is given here.

Columns and labels:
[1] = target: T1, Nicotinamide phosphoribosyltransferase (Homo sapiens, UniProt P43490); test: Positive allosteric modulator activity at human C-terminal his 6 tagged NAMPT using NAM and PRPP as substrate by coupled enzymatic analysis
Target sequence in this assay (P43490 whole entry): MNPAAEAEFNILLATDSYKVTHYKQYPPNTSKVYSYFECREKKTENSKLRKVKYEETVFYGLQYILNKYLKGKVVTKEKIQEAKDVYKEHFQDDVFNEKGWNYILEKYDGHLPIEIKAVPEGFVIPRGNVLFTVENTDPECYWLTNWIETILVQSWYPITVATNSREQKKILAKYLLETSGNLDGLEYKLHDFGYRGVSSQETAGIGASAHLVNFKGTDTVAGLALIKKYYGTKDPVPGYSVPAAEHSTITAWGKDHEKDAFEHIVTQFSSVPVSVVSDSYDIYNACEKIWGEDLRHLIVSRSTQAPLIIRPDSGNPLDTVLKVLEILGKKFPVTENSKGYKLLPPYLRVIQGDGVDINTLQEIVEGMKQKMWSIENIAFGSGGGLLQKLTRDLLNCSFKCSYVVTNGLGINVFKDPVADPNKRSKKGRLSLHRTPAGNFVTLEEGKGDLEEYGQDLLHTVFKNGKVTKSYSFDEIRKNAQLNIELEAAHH

[2] = test system: HT-22; test: Inhibition of oxidative stress in HT-22 cells assessed as fold reduction in […] induced ROS level at 5.0 uM measured after 18 to 24 hrs by MitoSOX red dye based flow cytometry analysis; assay type: functional, Mus musculus; details: time 18-24 hrs
Procedure, shortened: (§1)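 HT22 mouse hippocampal neuronal cells (passage 12-50) grown in DMEM with 10% FBS, seeded at 3,000-5,000 cells/well on poly D-lysine-coated wells and left overnight. Cells were pretreated with compound in matched DMSO/PBS vehicle for 18-24 h, then stressed with recombinant mouse TNFα for a further 18-24 h. Staining in PBS used 1 μM calcein-AM, 5 μM MitoSOX and 10 μg/mL Hoechst for 30-45 min. Mitochondrial ROS was read as MitoSOX mean intensity on a Celigo imaging cytometer and given as fold-change over vehicle. Each run had ≥3 intraplate replicates, and the assay was repeated in ≥3 separate experiments.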

[3] = test system: HT-22; test: Inhibition of oxidative stress in HT-22 cells assessed as fold reduction in […] induced ROS level at 0.3 uM measured after 18 to 24 hrs by MitoSOX red dye based flow cytometry analysis; assay type: functional, Mus musculus; details: time 18-24 hrs; procedure, shortened: as §1
[4] = test system: HT-22; test: Inhibition of oxidative stress in HT-22 cells assessed as reduction in […] induced ROS level at 20 to 40 uM measured after 18 to 24 hrs by MitoSOX red dye based flow cytometry analysis; assay type: functional, cell-based; details: Mus musculus, dose 20-40 µM, time 18-24 hrs
Procedure, shortened: (§2)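 HT22 mouse hippocampal neuronal cells (passage 12-50) seeded at 3,000-5,000 cells/well on poly D-lysine-coated wells and incubated overnight. Cells pretreated with compound (DMSO stocks, matched vehicle) for 18-24 h, then exposed to glutamate or mouse TNFα for 18-24 h. Stained in PBS with 1 μM calcein-AM, 5 μM MitoSOX and 10 μg/mL Hoechst for 30-45 min. Imaging cytometry; MitoSOX mean intensity expressed as fold over vehicle. At least three experiments, each with at least triplicate wells.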

[5] = test system: HT-22; test: Inhibition of oxidative stress in HT-22 cells assessed as fold reduction in […] induced ROS level at 2.5 uM measured after 18 to 24 hrs by MitoSOX red dye based flow cytometry analysis; assay type: functional, Mus musculus; details: time 18-24 hrs; procedure, shortened: as §1
[6] = target: T1, Nicotinamide phosphoribosyltransferase; test: Positive allosteric modulator activity at C-terminal his 6 tagged NAMPT in human THP-1 cells assessed as increase in NAD+ level at 30 uM incubated for 24 hrs by NAD-glo assay relative to control; assay type: cell-based
Procedure, shortened: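 THP-1 cells in RPMI 1640 with 10% heat-inactivated FBS, seeded at 37,500 cells/well (low passage). Held 1.5 h at 37 °C, 5% CO2, then treated with compound in DMSO (final ≤1%) for 24 h. NAD+ measured by NAD+/NADH-Glo luminescence. Three separate experiments per concentration.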
Target sequence in this assay (P43490 whole entry, looked up): as the sequence (P43490 whole entry) above

[7] = test system: HT-22; test: Neuroprotective activity against glutamate induced excitotoxicity in HT-22 cells assessed as decrease in ROS activity measured after 18 to 24 hrs MitoSOX red dye based flow cytometry analysis; assay type: functional, cell-based; details: Mus musculus, dose 1.25-40 µM, time 18-24 hrs; procedure, shortened: as §2
[8] = test system: HT-22; test: Neuroprotective activity against glutamate induced excitotoxicity in HT-22 cells assessed as decrease in ROS activity at 20 to 40 uM measured after 18 to 24 hrs by MitoSOX red dye based flow cytometry analysis; assay type: functional, cell-based; details: Mus musculus, dose 20-40 µM, time 18-24 hrs; procedure, shortened: as §2
[9] = test system: HT-22; test: Inhibition of oxidative stress in HT-22 cells assessed as fold reduction in […] induced ROS level at 40 uM measured after 18 to 24 hrs by MitoSOX red dye based flow cytometry analysis; assay type: functional, Mus musculus; details: time 18-24 hrs; procedure, shortened: as §1

- EC50 [1]: Not Active
Compound: COc1ccc(CNC(=O)c2ccco2)cc1

- EC50 [1]: Not Active
Compound: CC(C)C1(CCN(Cc2ccc(OC(F)(F)F)cc2)C(=O)c2ccco2)CCOC(C)(C)C1 (stereo not given)

- EC50 [1]: > 8 µM
Compound: COc1ccc(CN(CCC2(C(C)C)CCOC(C)(C)C2)C(=O)c2cnc[nH]2)cc1 (stereo not given)

- EC50 [1]: Not Active
Compound: COc1ccc(CN(CCC2(C(C)C)CCOC(C)(C)C2)C(=O)c2cncnc2)cc1 (stereo not given)

- EC50 ([1]; read-out: EC50): 12.8 µM
Compound: COc1ccc(CN(CCC2(C(C)C)CCOC(C)(C)C2)C(=O)c2ccc(Br)s2)cc1 (stereo not given)

- EC50 [1]: Not Active
Compound: COc1ccc(CN(CCC2(C(C)C)CCOC(C)(C)C2)C(=O)c2ccco2)c(C(F)(F)F)c1 (stereo not given)

Further lines, the molecule ahead of its results:

Compound: COc1ccc(CNCCC2CCOCC2)cc1
- EC50 [1]: Not Active

Compound: O=C(NCc1ccncc1)Nc1ccc(S(=O)(=O)N2CC3CCC(C2)O3)cc1
- fold change (FC) [2]: 1.348
- fold change (FC) [3]: 1.26

Compound: CC(C)C1(CCN(Cc2ccc(N(C)C)cc2)C(=O)c2ccco2)CCOC(C)(C)C1 (stereo not given)
- inhibition [4]: Active
- fold change (FC) [5]: 1.247
- fold change (FC) [2]: 1.287
- Activity ([6]; filed as positive allosteric modulator): 88%
- Activity [7]: Dose-Dependent Effect
- EC50 ([1]; read-out: EC50): 3.29 µM
- Activity [8]: Active

Compound: COc1ccc(CN(CCC2(C(C)C)CCOC(C)(C)C2)C(=O)c2ccco2)cc1 (stereo not given)
- fold change (FC) [9]: 1.133
- fold change (FC) [5]: 1.425
- Activity [6]: 18%
- fold change (FC) [3]: 1.434
